Here are results for three molecules from ChEMBL document CHEMBL1135117, “Identification of potent and selective oxytocin antagonists. Part 2: further investigation of benzofuran derivatives” (Bioorg Med Chem Lett, 2002).

Data set [1] in a line: Clearance in rat. In kind it is ADME, organism-based. The conditions noted are these: in vivo.
Data set [2] concerns the target T1, Oxytocin receptor (Homo sapiens) (UniProt P30559).
T1 sequence (whole entry): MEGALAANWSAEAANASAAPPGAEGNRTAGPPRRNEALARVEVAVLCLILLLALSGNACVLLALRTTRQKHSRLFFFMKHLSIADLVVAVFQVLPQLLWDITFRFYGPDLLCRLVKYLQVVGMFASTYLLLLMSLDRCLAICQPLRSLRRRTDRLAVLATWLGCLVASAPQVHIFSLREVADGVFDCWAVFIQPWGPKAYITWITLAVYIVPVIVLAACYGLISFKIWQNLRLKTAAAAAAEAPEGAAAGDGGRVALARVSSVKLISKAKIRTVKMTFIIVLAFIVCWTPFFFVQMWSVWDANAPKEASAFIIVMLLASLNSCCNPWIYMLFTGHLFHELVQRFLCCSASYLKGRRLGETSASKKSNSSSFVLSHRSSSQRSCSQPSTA
Description: Tested for ratio of displacement of 3H oxytocin from human OT in presence and absence of 50 mg/mL human serum albumin. Summed up:
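Displacement of [3H]oxytocin from human OT receptor, with IC50 measured with and without 50 mg/mL human serum albumin. The radioligand was made up in buffer containing 100 mg/mL HSA, a pre-dilution level. The value is the ratio of the IC50 with HSA to the IC50 without HSA.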
A general note: In a radioligand displacement assay an active substance lowers the binding of a labelled ligand.

The target of a further data set is Albumin (Homo sapiens, UniProt P02768). Description: Compound was tested for Serum albumin binding.
Albumin, sequence (P02768 whole entry): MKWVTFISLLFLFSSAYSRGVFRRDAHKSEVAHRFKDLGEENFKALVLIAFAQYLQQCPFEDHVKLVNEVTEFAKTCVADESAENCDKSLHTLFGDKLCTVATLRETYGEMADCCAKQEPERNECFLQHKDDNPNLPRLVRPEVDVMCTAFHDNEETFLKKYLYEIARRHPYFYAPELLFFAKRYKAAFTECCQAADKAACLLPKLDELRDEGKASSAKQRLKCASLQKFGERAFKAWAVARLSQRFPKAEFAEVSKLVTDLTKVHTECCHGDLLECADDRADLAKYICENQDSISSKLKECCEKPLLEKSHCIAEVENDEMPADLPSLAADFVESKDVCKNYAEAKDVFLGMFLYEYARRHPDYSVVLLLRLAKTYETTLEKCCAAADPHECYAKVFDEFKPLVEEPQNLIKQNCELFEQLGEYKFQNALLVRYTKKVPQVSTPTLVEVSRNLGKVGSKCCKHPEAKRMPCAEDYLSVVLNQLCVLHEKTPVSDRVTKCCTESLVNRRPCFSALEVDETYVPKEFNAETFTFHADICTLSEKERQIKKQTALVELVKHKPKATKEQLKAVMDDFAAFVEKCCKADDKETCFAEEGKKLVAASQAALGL
The target in data set [3] is T2, Oxytocin receptor (Homo sapiens, UniProt P30559).
T2 sequence (P30559 whole entry): T1 sequence (whole entry)
Description: Displacement of 3[H]oxytocin from human oxytocin receptor.

Data set [4] is described as follows: Compound was tested for its half life in rat. In kind it is ADME, organism-based. The note with it: in vivo.
Data set [5] is described as follows: Bioavailability in rat. In kind it is ADME, organism-based. The conditions noted are these: in vivo.
Data set [6] can be described thus: Tested for the pharmacokinetic parameter in rat and expressed as area under curve. Details: concentration or dose not given beside the values. The conditions noted are these: in vivo. In kind it is ADME, organism-based.
A short description of data set [7]: Compound was tested for plasma clearance in rat. In kind it is ADME, organism-based.
The target of data set [8] is T3, Oxytocin receptor (Rattus norvegicus, UniProt P70536).
T3 sequence (P70536 whole entry): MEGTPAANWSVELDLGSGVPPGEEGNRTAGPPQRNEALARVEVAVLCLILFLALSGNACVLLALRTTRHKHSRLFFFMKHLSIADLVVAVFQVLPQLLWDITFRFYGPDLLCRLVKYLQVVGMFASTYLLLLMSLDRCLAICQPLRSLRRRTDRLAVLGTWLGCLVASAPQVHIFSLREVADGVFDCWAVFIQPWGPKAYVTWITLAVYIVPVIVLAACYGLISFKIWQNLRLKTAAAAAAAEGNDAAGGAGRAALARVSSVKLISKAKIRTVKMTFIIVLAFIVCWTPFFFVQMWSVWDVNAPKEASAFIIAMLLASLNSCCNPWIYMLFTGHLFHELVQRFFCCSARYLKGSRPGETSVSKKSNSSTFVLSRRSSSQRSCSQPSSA
The experiment in a line: Compound was tested for displacement of 3[H] oxytocin from rat OT receptor (in vitro). Summed up:
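Myometrium from rats that littered within 2 h, homogenised in sucrose buffer; membrane fraction pelleted at 48,000g, 4 °C. Filtration binding with [3H]oxytocin at 1 nM in 50 mM HEPES, 10 mM MgCl2, pH 7.4, plus competing ligand. Incubation 1 h at room temperature, then GF/C filtration, ice-cold buffer washes, scintillation counting of bound label.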

The next data set is filed under the species Rattus norvegicus. Description: Serum concentration for 50% inhibition of uterine contractility response to oxytocin in rat. In kind it is functional, organism-based. Summed up:
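Adult female AHA rats pre-treated 18 h with diethylstilboestrol (250 µg/kg ip, corn oil), anaesthetised with pentobarbitone (60 mg/kg ip); uterine tension ~2 g. OT 0.3 µg/kg iv given 3–180 min after a single iv bolus of antagonist (DMSO/PEG200/water 20:50:30). Response = 10-min area under the contraction–time curve. Plasma drug measured by mass spectrometry in serial blood samples.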

Data set [9] can be described thus: Tested for lipophilicity. In kind it is physicochemical. The note with it: octanol/water.
Data set [10] in a line: Bioavailability in dog. In kind it is ADME, organism-based, Canis lupus familiaris. The note with it: in vivo.
The next data set addresses Vasopressin V1a receptor (Homo sapiens, UniProt P37288). Description: Compound was tested for its ability to displace vasopressin from human Vasopressin V1a receptor.
Data set [11] in a line: Compound was tested for half life in dog. In kind it is ADME, organism-based, Canis lupus familiaris. The conditions noted are these: in vivo.
Data set [12] can be described thus: Tested for plasma clearance in dog. In kind it is ADME, organism-based, Canis lupus familiaris.

Vasopressin V1a receptor, sequence (P37288 whole entry): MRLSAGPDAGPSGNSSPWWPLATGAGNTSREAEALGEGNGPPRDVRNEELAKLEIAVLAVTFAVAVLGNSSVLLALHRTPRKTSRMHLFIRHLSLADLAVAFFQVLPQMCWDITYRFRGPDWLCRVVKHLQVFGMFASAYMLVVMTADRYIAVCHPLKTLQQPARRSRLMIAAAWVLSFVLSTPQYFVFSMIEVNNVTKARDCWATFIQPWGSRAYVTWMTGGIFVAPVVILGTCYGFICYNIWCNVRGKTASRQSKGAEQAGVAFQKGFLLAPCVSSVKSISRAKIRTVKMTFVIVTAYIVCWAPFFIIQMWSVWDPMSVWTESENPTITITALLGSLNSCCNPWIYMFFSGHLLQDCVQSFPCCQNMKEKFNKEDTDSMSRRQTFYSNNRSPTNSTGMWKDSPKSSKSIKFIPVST

For orientation: clearance means a measure of how efficiently the substance is removed, as volume per time. A word on the Ki: it is the equilibrium dissociation constant of an inhibitor or competing ligand from its target. A word on the half-life: it is the time in which the quantity being followed falls by half. As a reminder, the bioavailability is the share of a dose that reaches the circulation, judged against a reference dose that is usually intravenous. A word on the AUC: it is the area under the concentration-time curve, a measure of exposure. `O=C(c1ccc2oc(CN3CCC(n4cc(C(F)(F)F)ccc4=O)CC3)cc2c1)N1CCC(N2C(=O)OCc3ccccc32)CC1` had a clearance in data set [1] of 6 mL/min/kg. In addition, the HSA shift in data set [2] was found to be 4. Also, at Albumin, the Binding was 93%. On Oxytocin receptor [3], this molecule had a Ki of 794 nM. In data set [4], this molecule showed a half-life of 1.7 h. This molecule also came in with a bioavailability in [5] of 79%. In data set [6], this molecule registered an AUC of 12000 ng·h/mL.

As usually defined, the IC50 is the point on the concentration scale where inhibition reaches its midpoint. As usually defined, the logD is the decadic logarithm of the distribution of all forms, ionised or not, between an organic phase and buffer at a given pH. `O=C(Cn1cc(C(F)(F)F)ccc1=O)NCc1cc2cc(C(=O)N3CCC(N4C(=O)OCc5ccccc54)CC3)cnc2o1`: in data set [2], the HSA shift worked out at 19. This molecule also returned a Binding at Albumin of 86.2%. Moreover, the clearance in [7] was determined as 26 mL/min/kg. Further, the Ki on Oxytocin receptor [3] is 3.16 nM. Also, the IC50 on Oxytocin receptor [8] is 744 nM; in the data set listed under Rattus norvegicus, 20 nM. For the same molecule, the half-life in [4] is 0.6 h. In addition, the bioavailability in data set [5] worked out at 2%. In addition, the logD in data set [9] came out at 1.85.

Turning to `CCOc1ccn(CC(=O)NCc2cc3cc(C(=O)N4CCC(N5C(=O)OCc6ccccc65)CC4)ccc3o2)c(=O)n1`, the bioavailability amounted to 43% in data set [10] and 2% in data set [5]. The results for the clearance in [7] and in [12] were 35 mL/min/kg and 12 mL/min/kg, respectively. Besides, the Ki on Oxytocin receptor [3] is 2 nM; on Vasopressin V1a receptor it was 1580 nM. Moreover, the half-life is 0.8 h in data set [4] and 1.9 h in data set [11].
